Measured values as given in article PMC6300136 (Cancer chemotherapy and pharmacology, 2011).
Where “and” joins values, the source holds several entries; their conditions need not be identical. Equal entries are not always repeated. Entries after “also recorded” stand apart in the source; their conditions may differ. Where two headings read alike, the source gives them in different places.

Key:
[1] = cited from earlier work
tumor cell growth = settings: inhibition of tumor cell growth in vitro; cited from earlier work
[2] = Plasma ultrafiltrate pharmacokinetics of satraplatin; type: in vivo, rhesus monkeys (Macaca mulatta)
Procedure, shortened: (§1)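 Five adult male rhesus monkeys (7.3–14.9 kg) were fasted ≥6 h before and 2 h after dosing and given IV ondansetron 0.1 mg/kg (max 2 mg) beforehand. A single dose of test compound, 6 mg/kg (human equivalent 120 mg/m2) in 5% DMSO/0.9% saline, was infused over 1 h through a central venous catheter, with IV fluid hydration during and after.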

[3] = type: in vivo, rhesus monkeys (Macaca mulatta)
Procedure, shortened: as §1

[4] = Tolerability of a single IV dose of satraplatin in non-human primates; type: in vivo, rhesus monkeys (Macaca mulatta); settings: single 120 mg/m^2 (6 mg/kg) IV dose over 1 h in NHP
Procedure, shortened: as §1

[5] = Stability of satraplatin spiked plasma at room temperature; type: in vitro ADME
[6] = cited from earlier work; remark: listed apart in the source
[7] = brain microdialysis in the same NHP model; cited from earlier work
[8] = carboplatin administration every 4 weeks; cited from earlier work
[9] = plasma UF, individual animal, 6 mg/kg IV over 1 h, 6 mg/kg
[10] = CSF from intralumbar catheter, animal 1, 6 mg/kg IV over 1 h

Q: With `N.N.[Cl][Pt][Cl]` [cisplatin] as the molecule, how does the CSF penetration ([1]; in vivo) read?
A: 3.7%

Q: With `N.NC1CCCCC1.[Cl-].[Cl-].[Pt+2]` [JM-118] as the molecule, how does the “potency relative to parent drug satraplatin” value (tumor cell growth) read?
A: up to 16 fold

Q: Which results are given for `CC(=O)[O][Pt]([NH2])([Cl])([Cl])([NH]C1CCCCC1)[O]C(C)=O` [Satraplatin, (OC-6–43)-bis(acetato)amminedichloro(cyclohexylamine)platinum]?
A: AUC0–24h in NHP after IV relative to humans at equivalent oral doses ([2]; plasma UF exposure, NHP IV versus human oral): approximately 20 fold; Tmax ([2]; plasma UF, individual animal, 6 mg/kg (120 mg/m^2) IV over 1 h, time after start of infusion, 6 mg/kg): 1.1 h and 1.0 h and 0.5 h; AUC0–48h [2, 9]: 33.2 µM·h and 27.4 µM·h and 22.6 µM·h and 29.2 µM·h; Cmax [2, 9]: 10.6 µM and 10.4 µM and 5.7 µM and 6.9 µM and 8.3 µM; Cl ([2]; plasma UF, individual animal, dose/AUC0–inf, 6 mg/kg IV over 1 h): 5.67 mL/min/kg and 5.17 mL/min/kg and 6.17 mL/min/kg and 6 mL/min/kg; T½ ([2]; plasma UF, individual animal, terminal half-life, 6 mg/kg IV over 1 h, 6 mg/kg): 13.4 h and 19.5 h and 18.8 h and 17.4 h and 25 h; Cl, median (range) ([2]; plasma UF, median (range) of 5 NHP): 0.36 (0.31–0.37) l/h/kg; AUC0–48h, median (range) ([2]; plasma UF, median (range) of 5 NHP, 6 mg/kg IV over 1 h): 29.2 (22.6–33.2) μM h; Tmax, median (range) ([2]; plasma UF, median (range) of 5 NHP, 6 mg/kg IV over 1 h, after start of infusion): 1.0 (0.5–1.1) h; AUC0–inf, median (range) ([2]; plasma UF, median (range) of 5 NHP, extrapolated to infinity): 32.1 (24.7–38.2) μM h; T½, median (range) ([2]; plasma UF, median (range) of 5 NHP, terminal half-life): 18.8 (13.4–25) h; Cmax [3, 10]: 0.62 µM; Tmax [3, 10]: 1.1 h; Ratio AUC0–48h CSF: AUC0–48h plasma UF ([3]; CSF penetration, individual animal, 6 mg/kg IV over 1 h, 6 mg/kg): 7.4% and 4.6% and 2.2% and 3.9%; AUC0–48h ([3]; CSF, individual animal, 6 mg/kg IV over 1 h, 6 mg/kg): 2.43 µM·h and 1.26 µM·h and 0.49 µM·h and 1.14 µM·h; AUC0–48h, median (range) ([3]; CSF, median (range) of NHP): 1.2 (0.49–2.43) μM h; AUC0–48 for CSF, median (range) ([3]; CSF, median, unit as printed in the results text): 1.2 µM; CSF penetration (Ratio AUC0–48h CSF: AUC0–48h plasma UF), median (range) ([3]; median (range) of NHP): 4.3 (2.2–7.4) %; Cmax ([3]; read-out: Cmax, median (range), CSF, median (range) of NHP): 0.09 µM; Tolerability [4]: well tolerated; also recorded: no adverse clinical or laboratory sequelae; stability of spiked plasma [5]: at least 2 h; accumulation factor ([6]; daily dosing in clinical trials): ≤ 4.1; half-life ([6]; human phase I trials after oral dosing, mean): 7 h

Q: Which CNS penetration [7] does the source give for `N.N.O=C([O-])C1(C(=O)[O-])CCC1.[Pt+2]` [carboplatin] here?
A: < 5%

Q: What about the incidence of anaphylaxis [8] of the same molecule?
A: ≤ 22%

Q: And the CSF penetration ([1]; non-human primate model)?
A: 2.6%
